The values below come from PMC9298202 (Chemmedchem, 2021).

Structures are written as SMILES.

Experiment [1] deals with Leishmania infantum promastigote forms. In words: In vitro activity on promastigote. The experiment is classed as cell-based. The settings on record: for Selectivity index Promastigote forms: L. infantum, IC50 macrophages toxicity/IC50 activity; for IC50: Leishmania infantum, read-out: Activity IC50 Promastigote forms.
The test system of experiment [2] is Leishmania infantum amastigote forms. Kind of experiment: In vitro activity on amastigote. The experiment is classed as cell-based. The settings on record: for Selectivity index Amastigote forms: L. infantum, IC50 macrophages toxicity/IC50 activity; for IC50: Leishmania infantum, read-out: Activity IC50 Amastigote forms.
Another experiment concerns J774.2 macrophages. Kind of experiment: Cytotoxicity in J774.2 macrophages. The experiment is classed as cell-based. To be noted: Mus musculus, J774.2, 72 h, read-out: Toxicity in macrophages IC50.
Experiment [3] concerns Leishmania braziliensis promastigote forms. In words: In vitro activity on promastigote. In kind it is cell-based. To be noted: for Selectivity index Promastigote forms: L. braziliensis, IC50 macrophages toxicity/IC50 activity; for IC50: Leishmania braziliensis, read-out: Activity IC50 Promastigote forms. In a few lines:
(§1)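 Extracellular promastigotes were tested at 1, 10, 25 and 200 µM, and IC50 was derived by linear regression from Kc values, averaging four determinations.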

Experiment [4] has as its system Leishmania braziliensis amastigote forms. In words: In vitro activity on amastigote. The experiment is classed as cell-based. The settings on record: for Selectivity index Amastigote forms: L. braziliensis, IC50 macrophages toxicity/IC50 activity; for IC50: Leishmania braziliensis, read-out: Activity IC50 Amastigote forms. The procedure, abridged:
(§2)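 J774.2 macrophages were infected with promastigotes, which became intracellular amastigotes within 1 day; test compounds were then added. IC50 came from linear regression of Kc values at 1, 10, 25 and 200 µM, averaging four determinations.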

For experiment [5], the system named is Leishmania donovani promastigote forms. In words: In vitro activity on promastigote. The settings on record: for Selectivity index Promastigote forms: L. donovani, IC50 macrophages toxicity/IC50 activity; for IC50: Leishmania donovani, read-out: Activity IC50 Promastigote forms. In kind it is cell-based. In a few lines: as §1
The subject of experiment [6] is Leishmania donovani amastigote forms. In words: In vitro activity on amastigote. The experiment is classed as cell-based. The settings on record: for Selectivity index Amastigote forms: L. donovani, IC50 macrophages toxicity/IC50 activity; for IC50: Leishmania donovani, read-out: Activity IC50 Amastigote forms. The procedure, abridged:
as §2

Experiment [7] relates to Trypanosoma cruzi SN3 epimastigote forms. Kind of experiment: Epimastigote assay, T. cruzi SN3. To be noted: for Selectivity index Epimastigote forms: T. cruzi SN3, IC50 Vero cell toxicity/IC50 activity; for IC50: Trypanosoma cruzi, read-out: Activity IC50 Epimastigote forms. In kind it is cell-based. The procedure, abridged:
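SN3 epimastigotes (Rhodnius prolixus isolate, Colombia) were grown at 28 °C in Grace's Insect Medium + 10% inactivated FBS. Exponential-phase cells were plated at 5×10^4 parasites/well with test compound in MTL medium at 100, 50, 25, 12,5 and 6,25 µM. Counts after 72 h used a Neubauer chamber. IC50 came from linear regression of Kc values; SI = Vero IC50/epimastigote IC50.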

Experiment [8] has as its system Trypanosoma cruzi SN3 amastigote forms. In words: Amastigote assay, T. cruzi SN3. To be noted: for Selectivity index Amastigote forms: T. cruzi SN3, IC50 Vero cell toxicity/IC50 activity; for IC50: Trypanosoma cruzi, read-out: Activity IC50 Amastigote forms. In kind it is cell-based. The procedure, abridged:
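Vero cells in RPMI + 10% inactivated FBS (37 °C, 5% CO2) were seeded at 1×10^4 cells/well on coverslips for 2 days. They were infected 10:1 with SN3 metacyclic forms, obtained by 12-day culture of epimastigotes at 28 °C in modified Grace's medium (~40% metacyclic). After 24 h, cells were washed and exposed to 6.25–100 µM for 72 h. Giemsa-stained amastigotes were counted; IC50 from four determinations; SI used Vero IC50.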

The subject of experiment [9] is Trypanosoma cruzi SN3 trypomastigote forms. Kind of experiment: Trypomastigote activity, T. cruzi SN3. In kind it is cell-based. To be noted: for Selectivity index Trypomastigote forms: T. cruzi SN3, IC50 Vero cell toxicity/IC50 activity; for IC50: Trypanosoma cruzi, read-out: Activity IC50 Trypomastigote forms.
The test system of a further experiment is Vero cells. In words: Cytotoxicity in Vero cells. The experiment is classed as cell-based. To be noted: Chlorocebus sabaeus, Vero, 72 h, read-out: Vero cells toxicity IC50. In a few lines:
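Vero cells were grown in RPMI + 10% inactivated FBS at 37 °C in humidified 5% CO2. They were resuspended at 1×10^5 cells/mL, cultured 2 days, then given fresh medium with test compound for 72 h. Viability was read by flow cytometry. IC50 was derived by linear regression from Kc values; results average four determinations.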

For experiment [10], the system named is Fe-SOD in T. cruzi epimastigotes. In words: Fe-SOD inhibition, T. cruzi. In kind it is biochemical, Trypanosoma cruzi. To be noted: extent reached in the tested concentration range (Figure 9). In a few lines: (§3)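 Promastigotes or T. cruzi epimastigotes were grown in MTL (HBSS + 10% heat-inactivated FBS) at 26 °C to ~1×10^7/mL. Log-phase cells were pelleted and held 24 h at 27 °C to excrete SOD. Filtered supernatant was fractionated with 35% then 85% ammonium sulphate and desalted on Sephadex G-25. Activity was measured as NBT reduction (methionine, riboflavin, Triton X-100) at 560 nm before and after 10 min UV illumination.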

The test system of experiment [11] is Fe-SOD in L. infantum promastigotes. Kind of experiment: Fe-SOD inhibition, L. infantum. In kind it is biochemical, Leishmania infantum. To be noted: extent reached in the tested concentration range (Figure 6). In a few lines: as §3

`c1ccc2c(NCCCn3ccnc3)nncc2c1` [1 f, 1‐[3‐(imidazol‐1‐yl)propylamino]phthalazine]: the “Selectivity index Promastigote forms” value in experiment [1] is reported as 19; in experiment [3], 12; in experiment [5] it was 4. Also, the IC50 came out at 11.1 ± 0.4 µM in [1]; 10.7 ± 0.7 µM in experiment [2]; 211 ± 10.3 µM in the experiment with J774.2 macrophages; 17.8 ± 1.4 µM in experiment [3]; 15 ± 0.9 µM in experiment [4]; 52 ± 3.6 µM in [5]. Besides, the IC50 stood at 44.7 ± 5.6 µM in [6]; 102 ± 4.1 µM in experiment [7]; 44.3 ± 2.7 µM in experiment [8]; 40.8 ± 3.1 µM in experiment [9]; 156 ± 4.6 µM with Vero cells. The “Selectivity index Amastigote forms” value in [2] is listed as 20; in experiment [4] it was 14; in experiment [6], 5; in experiment [8] it was 3. In addition, the “Selectivity index Epimastigote forms” value in experiment [7] came to 1. Besides, the “Selectivity index Trypomastigote forms” value in experiment [9] came out at 4.
Turning to `c1ccc2c(NCCCn3ccnc3)ncnc2c1` [3 b, N ‐[3‐(1H‐imidazol‐1‐yl)propyl]quinazolin‐4‐amine], the “Selectivity index Promastigote forms” value is on record as 3 in experiment [1], 6 in [3] and 23 in [5]. The concentration for half-maximal inhibition (IC50) worked out at 14.7 ± 0.6 µM in [1]; 11.9 ± 0.7 µM in experiment [2]; 45.9 ± 2.8 µM with J774.2 macrophages; 7.6 ± 0.5 µM in experiment [3]; 6.6 ± 0.6 µM in [4]; 2 ± 0.4 µM in [5]. Also, the IC50 in experiment [6] was determined as 2.7 ± 0.3 µM; in experiment [7], 9.4 ± 0.7 µM; in experiment [8], 2.4 µM; in experiment [9], 1.3 ± 0.6 µM; with Vero cells, 121 ± 6.3 µM. The “Selectivity index Amastigote forms” value in experiment [2] is listed as 4; in [4], 7; in experiment [6] it was 17; in experiment [8], 50. For the same molecule, the “Selectivity index Epimastigote forms” value in [7] turned out to be 13. Besides, the “Selectivity index Trypomastigote forms” value in [9] stood at 93. Moreover, in experiment [10], the “extent of inhibition of enzyme activity” value is “approximately 50%”.
For `c1cnc(NCCCn2ccnc2)cn1` [4 b, N‐(3‐(1H‐imidazol‐1‐yl)propyl)pyrazin‐2‐amine], the “Selectivity index Promastigote forms” value in experiment [1] amounted to 15; in experiment [3] it was 16; in [5] it was 7. In addition, the half-maximal inhibitory concentration (IC50) amounted to 1.6 ± 0.2 µM in experiment [1]; 2.7 ± 0.1 µM in experiment [2]; 23.8 ± 1.9 µM in the experiment with J774.2 macrophages; 1.5 ± 0.2 µM in experiment [3]; 2.3 ± 0.2 µM in [4]; 3.6 ± 0.4 µM in experiment [5]. Moreover, the results for the concentration for half-maximal inhibition (IC50) (in experiment [6]; in experiment [7]; in the experiment on Vero cells) were 2.5 µM, 15.7 ± 0.5 µM and 26.8 ± 0.9 µM, respectively. The “Selectivity index Amastigote forms” value in [2] came to 9; in [4], 10; in experiment [6], 9. Besides, the “Selectivity index Epimastigote forms” value in [7] is recorded as 2 (2). In [11], the “extent of inhibition of enzymatic activity” value was “more than 80%”.

A word on the IC50: it is the concentration that gives 50% inhibition.
